Compounds with a hit are over-represented: about 3.4% of the library has one in this group of screens.
TAAR1 antagonist: human TAAR1 antagonism; inhibition, % at 3 µM; CHO RD-HGA16 TAAR1, Fluo-8 calcium fluorescence, antagonist; Q96RJ0; AID 624466; hit rate 1.5% among 360,000;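 active = inhibition above a per-plate cutoff, the mean inhibition of test compounds on that plate plus 3 SD, cut at about 49% in these data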;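 note: 0% = DMSO plus EC80 beta-PEA response and 100% = DMSO alone without agonist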
Target sequence (Q96RJ0 whole entry, looked up): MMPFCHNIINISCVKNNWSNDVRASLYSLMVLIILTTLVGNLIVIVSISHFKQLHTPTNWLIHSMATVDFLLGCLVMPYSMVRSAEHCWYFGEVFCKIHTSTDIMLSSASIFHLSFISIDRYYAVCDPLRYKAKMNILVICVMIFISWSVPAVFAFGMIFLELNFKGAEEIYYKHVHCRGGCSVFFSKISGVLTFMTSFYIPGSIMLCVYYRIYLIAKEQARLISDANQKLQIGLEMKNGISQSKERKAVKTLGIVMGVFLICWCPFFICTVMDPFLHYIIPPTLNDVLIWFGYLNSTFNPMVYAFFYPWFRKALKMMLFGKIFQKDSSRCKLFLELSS
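Material: CHO RD-HGA16 cells bearing hTAAR1; compound dosing: one-point dosing, 3 µM nominal final; schedule: dye loading 75 min at 37 °C, then 30 min room temperature; measured by: calcium fluorescence with Fluo-8; control set: vehicle and agonist controls; replication: n of 1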
M1 ag: agonists of human M1 muscarinic receptor; P11229; CHO-K1 hM1, Fluo-8 calcium fluorescence, agonist mode; 0% DMSO, 100% acetylcholine EC100; activation, % at 3 µM; hit rate 0.33% among 360,000;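 active = activation above the run's mean compound activation plus 3 SD, cut at about 16% in these data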;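 note: peak over basal fluorescence ratio within a 140 s kinetic read after compound addition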
CHRM1 PAM: positive allosteric modulators of human M1 muscarinic receptor | P11229 | CHO-K1 hM1, Fluo-8 calcium fluorescence, ACh EC20; 0% = ACh EC20, 100% = maximal ACh | activation, % at 3 µM | hit rate 0.088% among 360,000; in the data active = activation above about 19%, passing the limit was not always enough
M1 antag: blocks human M1 muscarinic receptor. P11229. CHO-K1 hM1, Fluo-8 calcium fluorescence, ACh EC80 antagonist. inhibition, % at 3 µM. hit rate 1.3% among 360,000;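 active = percent inhibition above its own plate's cutoff, namely the mean of that plate's compound wells plus 3 SD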;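 note: peak over basal fluorescence ratio during 140 s after agonist addition; 0% = ACh EC80 plus DMSO and 100% = DMSO alone without agonist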
TAAR1 ag: human TAAR1 agonism | activation, % at 3 µM | Q96RJ0 | CHO RD-HGA16 TAAR1, Fluo-8 calcium fluorescence; vehicle wells 0%, saturating PEA agonist 100% | hit rate 0.99% among 360,000;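 active = activation above the mean activation of all test compounds in the run plus 3 SD, cut at about 38% in these data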
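test system = CHO RD-HGA16 cells carrying human TAAR1 plus Gα16 | schedule = 17-24 h seeding, 75 min 37 °C dye, 30 min RT | compound dosing = 3 µM single concentration | control set = DMSO and PEA EC100 | replicates = n 1 | signal = Fluo-8 fluorescence, 5 s baseline then 140 s kinetic read | measure = percent activation vs PEA EC100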
Starred values were filed as active, the others as inactive; nt = no result given.

SMILES	TAAR1 antagonist	M1 ag	CHRM1 PAM	M1 antag	TAAR1 ag
CCOC(=O)C1CCN(Cc2nc3ccc([N+](=O)[O-])cc3c(=O)n2-c2ccc(OC)cc2OC)CC1	-18	-1	-1	-4	0
CCOC(=O)[C@]12CCCC=C1N(Cc1ccco1)C(=O)[C@H](CC(=O)NCc1cccc(C(F)(F)F)c1)C2	-21	nt	nt	nt	-1
C=CCn1c(O)c(CN2CCCCC2)c(C)c(C#N)c1=O	-26	0	10	-18	17
O=C(NCc1ccco1)C1Cc2c(-c3cccc(F)c3)ccnc2O1 (stereo unspecified)	-12	-1	14	-15	1
COC(=O)c1ccc(Oc2c(F)c(F)nc(N3CCOCC3)c2F)cc1	36	-8	-10	-1	9
Cc1ccc(Nc2nc(C)c(CCC(C)C)c(=O)[nH]2)cc1	14	-1	4	-4	2
COc1ccc(NC(=O)/C(Cl)=C(/Cl)S(=O)Cc2ccccc2)cn1 (stereo unspecified)	74*	4	6	24	41*
Cc1ccc(S(=O)(=O)NNC(=S)NCCc2ccccc2)cc1	-22	-4	0	2	35
CCN(CC)CCN1C(=O)c2ccccc2NC1c1ccccc1F (stereo unspecified)	-5	-12	-37	89*	4
COCC(=O)N1CCC(c2nc3ccccc3[nH]2)CC1	-17	20*	0	-5	0
CCCCn1nnnc1C(c1ccccc1)N1CCCN(Cc2ccc(F)cc2)CC1 (stereo unspecified)	-8	nt	nt	nt	0
O=C(C(=O)N1CCN(S(=O)(=O)c2ccc(OC(F)(F)F)cc2)CC1)c1cccc(C(F)(F)F)c1	-8	nt	nt	nt	-2
COc1ccc(Cl)cc1Cn1c(C)c(C(=O)NCc2cccc(C(F)(F)F)c2)sc1=O	12	-6	4	-17	2
CCOC(=O)c1ccc(NC(=O)Nc2ccc(F)cc2)cc1	14	10	-15	21*	35
O=C(CSCc1ccc(Cl)cc1)N/N=C/c1ccc(OCC(=O)Nc2ccccc2)cc1	57*	-3	-6	15	9
O=C1NC(Cc2ccc(O)cc2)c2nc3ccc(F)cc3c(=O)n2-c2cc3ccccc3cc21 (stereo unspecified)	50*	-1	-10	23*	8
Fc1ccc(-c2nc3ccc(Br)cn3c2Cc2ccsc2)cc1	-8	-5	1	-23	-2
COc1cccc(C(O)c2nc(-c3cccc(CO)c3)cs2)c1 (stereo unspecified)	5	2	-1	-6	2
CC(=O)C[C@@H]1SC[C@H](c2ccccc2)N1S(=O)(=O)c1ccc(C)cc1	-3	nt	nt	nt	-2
CC#CC[N+](C)(C)CCCCCCCCCC	-25	-8	-19	57*	11
O=[N+]([O-])c1cc2c(c(CSc3nnc(Nc4ccccc4)s3)c1)OCOC2	53*	-3	-2	10	4
COC(=O)[C@]1(Cc2ccccc2)N[C@H](CN(C)C(=O)c2ccc(C(C)(C)C)cc2)[C@@H]2C(=O)N(Cc3ccccc3)C(=O)[C@@H]21	-14	-5	-4	2	1
CC(C)c1ccccc1NC(=O)COC(=O)c1c2c(nc3ccccc13)CCN(Cc1ccccc1)C2	59*	-5	-22	37*	12
C[C@@]12C(=O)N(c3ccccc3)C(=O)N1[C@@H]1c3ccccc3OC[C@@H]1[C@H]2c1ccccc1	55*	-5	-14	21	6
O=C1CCCC2=C1C(c1ccc(Cl)cc1)N1C(=O)CCSC1=N2 (stereo unspecified)	-12	-3	-1	14	2
